Reference: article PMC6032921 (Acta Physiologica (Oxford, England), 2018)

Tests used:
TRPV1 [1] = settings: cited from earlier work
[2] = list of hypothermia‐inducing TRPV1 antagonists; cited from earlier work
rats [3] = settings: cited from earlier work
TRPV1 [4] = settings: cited from earlier work; for effect on TRPV1 activation by protons in vitro: ref Lehto et al 16
Trpv1 ^+/+ mice [5] = test: Abdominal T b in Trpv1 +/+ mice, telemetry, i.p. catheter; format: in vivo, mouse; settings: 10 mg kg^−1 i.p.
Summary of the method: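 Mice of both sexes (18‐27 g) were habituated to wire‐mesh confiners for 8 days. Under ketamine‐xylazine they were implanted intraperitoneally with a telemetry transmitter and a saline‐filled catheter, and tested 3‐6 days later. Test compound (0.75 mg mL⁻¹ in saline with 5% Tween‐80, warmed to 37°C) was given as a 10 mg kg⁻¹ bolus (~13 mL kg⁻¹) via the catheter, versus vehicle. Abdominal T_b was analysed by 2‐way ANOVA with Fisher's LSD.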

Trpv1 ^−/− mice [6] = test: Abdominal T b in Trpv1 −/− mice, telemetry, i.g. gavage; format: in vivo, mouse; settings: 30 mg kg^−1 i.g.
rat TRPV1 channels [7] = molecular target: T1, rat TRPV1 channels (Rattus norvegicus, UniProt O35433); test: ^45Ca^2+ uptake assay with scintillation counter, CHO cells expressing rat TRPV1; format: cell-based; settings: pH 5.0
T1 sequence (O35433 whole entry): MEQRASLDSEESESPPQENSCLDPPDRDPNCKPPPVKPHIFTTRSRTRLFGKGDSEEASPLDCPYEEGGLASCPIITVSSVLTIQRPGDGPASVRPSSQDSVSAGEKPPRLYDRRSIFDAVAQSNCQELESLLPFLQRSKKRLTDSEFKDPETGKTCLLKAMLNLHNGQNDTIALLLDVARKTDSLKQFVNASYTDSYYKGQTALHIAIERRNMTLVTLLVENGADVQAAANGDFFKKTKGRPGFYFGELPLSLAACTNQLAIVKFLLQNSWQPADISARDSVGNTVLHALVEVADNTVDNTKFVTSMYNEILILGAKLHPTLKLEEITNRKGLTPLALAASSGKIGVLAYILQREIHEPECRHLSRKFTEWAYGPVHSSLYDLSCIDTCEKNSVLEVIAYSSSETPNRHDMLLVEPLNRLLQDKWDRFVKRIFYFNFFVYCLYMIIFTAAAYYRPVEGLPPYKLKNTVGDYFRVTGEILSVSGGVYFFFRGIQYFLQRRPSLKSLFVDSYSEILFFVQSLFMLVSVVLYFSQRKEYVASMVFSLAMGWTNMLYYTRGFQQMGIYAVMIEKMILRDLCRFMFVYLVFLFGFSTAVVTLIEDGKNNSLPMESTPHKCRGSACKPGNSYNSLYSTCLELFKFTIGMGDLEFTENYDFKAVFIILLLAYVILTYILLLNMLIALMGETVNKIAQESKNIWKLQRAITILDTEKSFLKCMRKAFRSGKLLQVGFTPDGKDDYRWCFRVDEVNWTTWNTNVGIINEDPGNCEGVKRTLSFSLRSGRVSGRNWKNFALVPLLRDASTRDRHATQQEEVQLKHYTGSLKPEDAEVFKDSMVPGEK
Summary of the method: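 CHO cells stably expressing rat TRPV1 were seeded 2 days before the assay (20,000 cells/well). Cells were exposed for 2 min at room temperature to test compound (200 pmol L⁻¹ to 4 μmol L⁻¹) with capsaicin (500 nmol L⁻¹) in HBSS pH 7.4 with BSA and HEPES, or with compound in MES buffer pH 5.0 with 30 mmol L⁻¹ HEPES. ⁴⁵Ca²⁺ (10 μCi mL⁻¹ final) was added for 2 min, cells were washed, and uptake was measured by scintillation counting.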

Trpv1 ^+/+ mice [8] = test: Abdominal T b in Trpv1 +/+ mice, telemetry, i.g. gavage; format: in vivo, mouse; settings: 30 mg kg^−1 i.g., at 140 minutes
Trpv1 ^−/− mice [9] = test: Abdominal T b in Trpv1 −/− mice, telemetry, i.p. catheter; format: in vivo, mouse; settings: 10 mg kg^−1 i.p.
rat TRPV1 channels [10] = molecular target: T1, rat TRPV1 channels; settings: cited from earlier work
human TRPV1 channels = human TRPV1 channels (Homo sapiens, UniProt Q8NER1); settings: cited from earlier work
Chain of human TRPV1 channels (Q8NER1 whole entry): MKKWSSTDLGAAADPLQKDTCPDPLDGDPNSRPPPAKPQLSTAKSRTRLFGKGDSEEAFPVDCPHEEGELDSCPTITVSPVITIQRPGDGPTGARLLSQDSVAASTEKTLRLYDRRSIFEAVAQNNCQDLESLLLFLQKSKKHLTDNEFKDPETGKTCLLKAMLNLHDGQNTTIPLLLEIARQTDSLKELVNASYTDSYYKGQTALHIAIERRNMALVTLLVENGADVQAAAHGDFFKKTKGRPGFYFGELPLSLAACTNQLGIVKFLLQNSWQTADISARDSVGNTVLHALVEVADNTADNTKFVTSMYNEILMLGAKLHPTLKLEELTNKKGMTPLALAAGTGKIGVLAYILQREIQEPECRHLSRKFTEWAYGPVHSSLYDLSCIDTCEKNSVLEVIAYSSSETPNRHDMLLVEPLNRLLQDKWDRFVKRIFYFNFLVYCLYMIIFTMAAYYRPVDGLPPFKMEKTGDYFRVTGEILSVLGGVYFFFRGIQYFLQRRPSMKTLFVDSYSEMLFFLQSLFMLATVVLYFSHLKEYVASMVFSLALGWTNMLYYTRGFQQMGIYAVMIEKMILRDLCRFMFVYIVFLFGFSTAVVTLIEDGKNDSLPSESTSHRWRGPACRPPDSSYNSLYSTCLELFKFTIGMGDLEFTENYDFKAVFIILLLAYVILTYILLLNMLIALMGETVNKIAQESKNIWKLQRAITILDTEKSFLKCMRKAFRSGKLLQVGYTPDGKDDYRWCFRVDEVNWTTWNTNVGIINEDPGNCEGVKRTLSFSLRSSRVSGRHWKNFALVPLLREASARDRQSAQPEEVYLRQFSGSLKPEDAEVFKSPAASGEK

corneal TRPV1 channels = corneal TRPV1 channels (Rattus norvegicus, UniProt O35433); test: Eye‐wiping test after intra‐abdominal RTX desensitization; format: in vivo; settings: rats desensitized with RTX 20 μg kg^−1 i.p.
Chain of corneal TRPV1 channels (O35433 whole entry): as the sequence (O35433 whole entry) above
Summary of the method: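 This test was done 6‐16 days after i.p. RTX (20 μg kg⁻¹) or vehicle pre‐treatment of rats. Counts were compared between desensitized and sham‐desensitized rats by […] 2‐tailed Student's t test.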

humans = settings: clinical trial in humans; cited from earlier work
rats [11] = settings: rat models of inflammatory pain and heat hyperalgesia; cited from earlier work

For `C=C(C)[C@]12C[C@@H](C)[C@@]34O[C@](Cc5ccccc5)(O[C@@H]1[C@@H]3C=C(COC(=O)Cc1cc(I)c(O)c(OC)c1)C[C@]1(O)C(=O)C(C)=C[C@@H]41)O2` [5′‐I‐RTX, 5′‐iodo‐resiniferatoxin], which “TRPV1 agonistic or capsaicin‐potentiating activity” value (TRPV1 [1]) is on record?
Its value is “partial agonists”.

What about the “effect on deep body temperature (T b)” value [2] of the same compound?
The value was “cause hypothermia”.

Which “effect on deep T b in rats” value (rats [3]) does the source give for `O=C(/C=C/c1ccc(C(F)(F)F)nc1N1CCCCC1)Nc1cccc2c1CC(O)CC2` (centres unmarked) [AMG0347] here?
The value was “increase deep T b in rats”.

With `FC(F)(F)c1ccc(-c2cc(Nc3ccc4ncsc4c3)ncn2)c(NCC2CCCCC2)c1` [AMG7905] as the compound, how does the “effect on TRPV1 activation by protons in vitro” value (TRPV1 [4]) read?
The value was “potentiated TRPV1 activation by protons in vitro”.

What about the “drop in T b compared to vehicle” value (Trpv1 ^+/+ mice [5]) of the same compound?
The value was over 2 °C.

And the “TRPV1 agonistic or capsaicin‐potentiating activity” value (TRPV1 [1])?
The value was “showed no TRPV1 agonistic or capsaicin‐potentiating activity”.

What about the “effect on T b” value (Trpv1 ^−/− mice [6]) of the same compound?
The value was “did not cause hypothermia”.

What about the “effect on ^45Ca^2+ influx in the proton activation mode” value (rat TRPV1 channels [7]) of the same compound?
The value was “concentration‐dependent potentiation”.

And the “biggest intertreatment difference in T b (hypothermia vs vehicle)” value (Trpv1 ^+/+ mice [8])?
The value was 7.8 °C.

And the “effect on deep body temperature (T b)” value [2]?
Its value is “cause hypothermia”.

What about the “effect on T b” value (Trpv1 ^−/− mice [9]) of the same compound?
The value was “neither A‐1165901 nor AMG7905 had any effect on T b”.

What does the source list for `O=C(/C=C/c1ccc(C(F)(F)F)cc1N1CCCCC1)Nc1cccc2c1C[C@H](O)C2` [AMG8562, (R, E)‐N‐(2‐hydroxy‐2,3‐dihydro‐1H‐inden‐4‐yl)‐3‐(2‐(piperidin‐1‐yl)‐4‐(trifluoromethyl)phenyl)‐acrylamide]?
effect on TRPV1 activation by protons in vitro (TRPV1 [4]): potentiated TRPV1 activation by protons in vitro; TRPV1 agonistic or capsaicin‐potentiating activity (TRPV1 [1]): showed no TRPV1 agonistic or capsaicin‐potentiating activity; effect on deep body temperature (T b) [2]: cause hypothermia

For `CC(=O)Nc1nc2c(Oc3cc(-c4ccc(C(F)(F)F)cc4)ncn3)cccc2s1` [AMG 517], which “effect on deep T b in rats” value (rats [3]) is on record?
Its value is “increase deep T b in rats”.

Which results are given for `O=C(NCc1ccc(C(F)(F)F)cc1)Nc1cccc2cnccc12` [A‐425619, 1‐isoquinolin‐5‐yl‐3‐(4‐trifluoromethyl‐benzyl)‐urea]?
TRPV1 agonistic or capsaicin‐potentiating activity (TRPV1 [1]): showed no TRPV1 agonistic or capsaicin‐potentiating activity; effect on deep body temperature (T b) [2]: cause hypothermia

For `Cc1ccc(N2c3cccc(C(=O)Nc4ccc(OCC(F)(F)F)nc4)c3OC[C@@H]2CO)nc1` [JTS‐653, (3S)‐3‐(hydroxymethyl)‐4‐(5‐methylpyridin‐2‐yl)‐N‐[6‐(2,2,2‐trifluoroethoxy)pyridin‐3‐yl]‐3,4‐dihydro‐2H‐benzo[b][1,4]oxazine‐8‐carboxamide], which “effect on proton‐induced activation of TRPV1” value (rat TRPV1 channels [10]) is on record?
Its value is “potently block proton‐induced activation”.

What about the “effect on T b in rats” value (rats [3]) of the same compound?
Its value is “cause hyperthermia in rats”.

What about the “effect on proton‐induced activation of TRPV1” value (human TRPV1 channels) of the same compound?
Its value is “potently block proton‐induced activation”.

What does the source list for `CC(C)(C)c1ccc(CNC(=S)NCc2ccc(NS(C)(=O)=O)c(F)c2)cc1` [JYL1421]?
TRPV1 agonistic or capsaicin‐potentiating activity (TRPV1 [1]): showed no TRPV1 agonistic or capsaicin‐potentiating activity; effect on deep body temperature (T b) [2]: cause hypothermia

Which “eye‐wiping response to topical RTX in desensitized vs sham‐desensitized rats” value (corneal TRPV1 channels) does the source give for `C=C(C)[C@]12C[C@@H](C)[C@@]34O[C@](Cc5ccccc5)(O[C@@H]1[C@@H]3C=C(COC(=O)Cc1ccc(O)c(OC)c1)C[C@]1(O)C(=O)C(C)=C[C@@H]41)O2` [RTX, resiniferatoxin] here?
Its value is “no meaningful difference”.

For `O=C(Nc1ccc(C(F)(F)F)cn1)N1CC=C(c2ncc([C@H](O)CO)cc2Cl)CC1` [V116517, 4‐[3‐chloro‐5‐[(1S)‐1,2‐dihydroxyethyl]‐2‐pyridyl]‐N‐[5‐(trifluoromethyl)‐2‐pyridyl]‐3,6‐dihydro‐2H‐pyridine‐1‐carboxamide], which “effect on T b in humans” value (humans) is on record?
Its value is “caused no hyperthermia”.

What about the “effect on TRPV1 activation by protons” value (TRPV1 [4]) of the same compound?
Its value is “potently blocking TRPV1 activation by protons”.

And the “effect on T b in rats” value (rats [3])?
The value was “causing hyperthermia in rats”.

Which “effect on proton activation of TRPV1” value (rat TRPV1 channels [10]) does the source give for `Oc1cc2c(cc1O)CN(C(=S)NCCc1ccc(Cl)cc1)CCC2` [capsazepine] here?
Its value is “no allosteric effect on proton activation”.

And the “effect on T b in rats” value (rats [3])?
The value was “does not affect T b in rats”.

What about the “efficacy in pain models” value (rats [11]) of the same compound?
Its value is “efficacious”.
